Results on 7 compounds are retold here after ChEMBL document CHEMBL1156675, “Synthesis and antituberculosis activity of new thiazolylhydrazone derivatives” (Eur J Med Chem, 2008).

Each structure is given as a SMILES string. Converted amounts (≈) assume the structure as drawn.

In one experiment the test system is NIH3T3. The experiment in a line: Cytotoxicity against mouse NIH3T3 cells after 24 hrs by MTT assay. It counts as cell-based. The settings on record: NIH3T3, 24 h. An outline of the steps: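 NIH/3T3 cells grown in DMEM with 10% fetal calf serum, penicillin and streptomycin at 37 °C, 5% CO2. Plated at 5 × 10⁴ cells/ml, preincubated 24 h, then exposed to compounds (DMSO stocks diluted in medium, final DMSO <0.6%) for 24 h. MTT 0.5 mg/ml final, 4 h, 37 °C; formazan dissolved in DMSO, absorbance 540 nm. Triplicate wells; IC50 = concentration halving absorbance versus control.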

The subject of experiment [1] is Mycobacterium tuberculosis. The experiment in a line: Antitubercular activity against Mycobacterium tuberculosis H37Rv ATCC 27294 by microplate alamar blue assay. It counts as functional. For orientation: Alamar Blue is a resazurin reagent that responds to reducing activity.
For experiment [2], the system named is Mycobacterium tuberculosis. As to the kind of experiment: Antitubercular activity against Mycobacterium tuberculosis H37Rv ATCC 27294 at 6.25 ug/ml by microplate alamar blue assay. It counts as functional. An outline of the steps: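 Single-concentration primary screen at 6.25 against H37Rv in BACTEC 12B medium by Microplate Alamar Blue Assay, with results read as percent inhibition on a BACTEC 460 radiometric system. Positive BACTEC culture (GI ≥500) or McFarland No. 1 suspension was inoculated into drug vials and incubated at 37 °C with daily reads. Once the control GI reached ≥30, the daily ΔGI of drug and control vials was compared.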

In turn, `C/C(=N\Nc1nc(-c2ccc3c(c2)CCC3)cs1)c1ccc(C)cc1` came in with an IC50 in the experiment with NIH3T3 of 49 µg/mL (≈ 141 µM).

Turning to `C/C(=N\Nc1nc(-c2ccc3c(c2)CCC3)cs1)c1ccc([N+](=O)[O-])cc1`, in the experiment with NIH3T3, the IC50 came to 90 µg/mL (≈ 238 µM).

Turning to `C/C(=N\Nc1nc(-c2ccc3c(c2)CCC3)cs1)c1ccc(Cl)c(Cl)c1`, the IC50 with NIH3T3 is 110 µg/mL (≈ 273 µM).

In turn, `COc1ccc(/C(C)=N/Nc2nc(-c3ccc4c(c3)CCC4)cs2)cc1` displayed a half-maximal inhibitory concentration (IC50) in the experiment on NIH3T3 of 180 µg/mL (≈ 495 µM). Against the preceding compound, the IC50 is about 1.6-fold higher.

On to `CO[C@H]1/C=C/O[C@@]2(C)Oc3c(C)c(O)c4c(O)c(c(/C=N/N5CCN(C)CC5)c(O)c4c3C2=O)NC(=O)/C(C)=C\C=C\[C@H](C)[C@H](O)[C@@H](C)[C@@H](O)[C@@H](C)[C@H](OC(C)=O)[C@@H]1C` [RIFAMPIN], for which the minimal inhibitory concentration (MIC) in experiment [1] amounted to 0.25 µg/mL (≈ 0.304 µM). Further, in experiment [2], at 6.25 µg/mL the inhibition was 98%.

With `C/C(=N\Nc1nc(-c2ccc3c(c2)CCC3)cs1)c1ccc(Cl)cc1`, the half-maximal inhibitory concentration (IC50) in the experiment on NIH3T3 came out at 120 µg/mL (≈ 326 µM).

`C/C(=N\Nc1nc(-c2ccc3c(c2)CCC3)cs1)c1ccccc1` came in with a concentration for half-maximal inhibition (IC50) in the experiment with NIH3T3 of 200 µg/mL (≈ 600 µM).

The term IC50 denotes the midpoint of a concentration-inhibition curve. Higher therefore signals weaker potency in that assay. The MIC is the lowest concentration that inhibits growth of the organism. A lower MIC goes with a more susceptible organism. A word on the inhibition: it is how much of the control response was suppressed. A lower inhibition goes with a weak effect.
